Active and inactive are the calls of the source. The rule behind the calls is not given here.
Experiments:
[1] = Cytotoxicity in melanoma UACC-62 cell line.; assay type: functional; conditions: Homo sapiens
Summary of the method: (§1)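 NCI screen of roughly 55 human cancer cell lines from diverse tumor origins, tested over 10^-4 to 10^-8 M. GI50 is the concentration giving 50% growth inhibition.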

[2] = Cytotoxicity in prostate DU-145 cell line.; assay type: functional; conditions: Homo sapiens; summary of the method: as §1
[3] = system: Panel (Carcinoma cell lines); experiment: Mean graph mid point for growth inhibition of all human cancer cell lines tested.; assay type: functional; parameters: unit: µM
Summary of the method: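 NCI screen of roughly 55 human cancer cell lines, test range 10^-4 to 10^-8 M. Mean graph midpoint is the average GI50 over all cell lines successfully tested. GI50 values below or above the range are set to 10^-8 M or 10^-4 M.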

[4] = Cytotoxicity in renal SN12C cell line.; assay type: functional; conditions: Homo sapiens; summary of the method: as §1
[5] = Cytotoxicity in ovarian OVCAR-3 cell line.; assay type: functional; conditions: Homo sapiens; summary of the method: as §1
[6] = Cytotoxicity in breast MDA-MB-435 cell line.; assay type: functional; conditions: Homo sapiens; summary of the method: as §1
[7] = Cytotoxicity in lung HOP-62 cell line.; assay type: functional; conditions: Homo sapiens; summary of the method: as §1
[8] = Cytotoxicity in colon HCT116 cell line.; assay type: functional; conditions: Homo sapiens, HCT-116; summary of the method: as §1
[9] = Cytotoxicity in CNS SF-539 cell line.; assay type: functional; conditions: Homo sapiens; summary of the method: as §1
[10] = biological target: T1, DNA topoisomerase 1 (Homo sapiens) (UniProt P11387); experiment: DNA topoisomerase I mediated cleavage activity tested up to a concentration of 100 uM; week activity
T1 sequence (whole entry): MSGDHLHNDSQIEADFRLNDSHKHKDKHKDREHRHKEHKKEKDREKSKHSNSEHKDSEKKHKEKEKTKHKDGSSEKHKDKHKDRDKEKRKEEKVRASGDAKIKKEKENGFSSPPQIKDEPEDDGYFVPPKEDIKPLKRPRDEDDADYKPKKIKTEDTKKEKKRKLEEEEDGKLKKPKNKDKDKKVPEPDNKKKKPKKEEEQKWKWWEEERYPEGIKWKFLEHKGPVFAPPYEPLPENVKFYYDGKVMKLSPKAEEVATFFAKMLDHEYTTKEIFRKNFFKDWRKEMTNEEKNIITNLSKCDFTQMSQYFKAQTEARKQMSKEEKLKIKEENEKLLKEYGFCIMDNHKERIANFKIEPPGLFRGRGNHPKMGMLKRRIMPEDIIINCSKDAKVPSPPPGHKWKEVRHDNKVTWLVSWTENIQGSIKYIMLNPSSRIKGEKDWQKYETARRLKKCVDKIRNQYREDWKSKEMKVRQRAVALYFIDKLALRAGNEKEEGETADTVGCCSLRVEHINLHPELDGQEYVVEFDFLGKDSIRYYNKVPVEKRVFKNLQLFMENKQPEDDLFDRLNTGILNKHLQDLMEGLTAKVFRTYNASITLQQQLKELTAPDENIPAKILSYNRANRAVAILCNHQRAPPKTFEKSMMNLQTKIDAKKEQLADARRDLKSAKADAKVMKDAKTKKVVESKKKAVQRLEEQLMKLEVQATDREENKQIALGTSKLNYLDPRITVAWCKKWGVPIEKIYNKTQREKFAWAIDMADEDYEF
Summary of the method: (§2)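 Baculovirus-expressed human recombinant top1 was incubated with a 161 bp PvuII/HindIII fragment of pBluescript SK(-), 3'-end-labeled at the HindIII site with [α-32P]-dCTP (about 50 000 dpm per reaction), and drug up to 100 μM, for 30 min at 22 °C. Reactions were stopped with 0.5% SDS final. Products ran on denaturing 16% polyacrylamide/7 M urea gels at 51 °C. Cleavage was scored semiquantitatively (+, ++, +++) against the parent lead.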

[11] = biological target: T1, DNA topoisomerase 1 (Homo sapiens); experiment: DNA topoisomerase I mediated cleavage activity tested up to a concentration of 100 uM; Same activity as compound 1; summary of the method: as §2
[12] = biological target: T1, DNA topoisomerase 1 (Homo sapiens); experiment: DNA topoisomerase I mediated cleavage activity tested up to a concentration of 100 uM; Greater activity than compound 1; summary of the method: as §2
[13] = biological target: T1, DNA topoisomerase 1 (Homo sapiens); experiment: DNA topoisomerase I mediated cleavage activity tested up to a concentration of 100 uM; Active or inactive; summary of the method: as §2
[14] = biological target: T1, DNA topoisomerase 1 (Homo sapiens); experiment: DNA topoisomerase I mediated cleavage activity tested up to a concentration of 100 uM; summary of the method: as §2

SMILES | GI50 [1] | GI50 [2] | MGM [3] | GI50 [4] | GI50 [5] | GI50 [6] | GI50 [7] | GI50 [8] | GI50 [9] | Activity [10] | Activity [11] | Activity [12] | Activity [13] | Activity [14]
COc1cc2c(cc1OC)[C@H]1C(=O)c3c(ccc4ccccc34)[C@H]1N(CCCBr)C2=O | 2.39 µM | 2.46 µM | 2.95 | 2.35 µM | 1.97 µM | 2.25 µM | 1.44 µM | 4.02 µM |  |  |  |  |  | 
CCCN1C(=O)c2cc(OC)c(OC)cc2[C@H]2C(=O)c3cc4c(cc3[C@H]21)OCO4 | 0.26 µM | 0.31 µM | 0.69 | 0.43 µM | 0.92 µM | 1.1 µM | 0.59 µM | 0.39 µM | 0.44 µM |  |  |  |  | 
COc1cc2c(cc1OC)[C@H]1C(=O)c3cc4c(cc3[C@H]1N(Cc1ccccc1)C2=O)OCO4 | 1.84 µM | 0.55 µM | 1.18 | 0.39 µM | 7.17 µM |  | 2.93 µM | 0.54 µM | 0.38 µM |  |  |  |  | 
COc1cc2c(cc1OC)[C@H]1C(=O)c3cc4c(cc3[C@H]1N(CCCN=[N+]=[N-])C2=O)OCO4 | 0.29 µM | 0.33 µM | 0.69 | 0.25 µM | 1.27 µM | 1.27 µM | 0.36 µM | 0.4 µM | 0.33 µM | week activity |  |  |  | 
COc1cc2c(cc1OC)[C@H]1C(=O)c3cc4c(cc3[C@H]1N(CC#N)C2=O)OCO4 | 1.73 µM | 0.85 µM | 3.28 | 0.41 µM | 2.02 µM | 9.04 µM | 5.42 µM | 0.6 µM | 2.12 µM |  |  |  |  | 
COc1cc2c3c(n(C)c(=O)c2cc1OC)-c1cc2c(cc1C3=O)OCO2 |  |  | 20 |  |  |  |  |  |  |  | Same activity as compound 1 |  |  | 
COc1cc2c(cc1OC)[C@H]1C(=O)c3c(ccc4ccccc34)[C@H]1N(CCCCl)C2=O | 3.73 µM | 5.49 µM | 4.22 | 11.6 µM | 1.93 µM | 2.48 µM | 2.76 µM | 6.52 µM | 14.7 µM |  |  |  |  | 
COc1cc2c(cc1OC)[C@H]1C(=O)c3cc4c(cc3[C@H]1N(CCCCl)C2=O)OCO4 | 0.02 µM | 0.03 µM | 0.11 | 0.02 µM | 0.36 µM | 0.33 µM | 0.08 µM | 0.16 µM | 0.02 µM |  |  |  |  | 
CC[n+]1cc2cc(OC)c(OC)cc2c2c1-c1cc3c(cc1C2)OCO3.[Cl-] |  |  | 13 |  |  |  |  |  |  |  | Same activity as compound 1 |  |  | 
CCCCN1C(=O)c2cc(OC)c(OC)cc2[C@H]2C(=O)c3cc4c(cc3[C@H]21)OCO4 | 0.61 µM |  | 2.14 |  | 1.4 µM | 1.6 µM | 0.45 µM | 0.11 µM | 0.32 µM |  |  |  |  | 
CCC[n+]1cc2cc(OC)c(OC)cc2c2c1-c1cc3c(cc1C2)OCO3.[Cl-] | 2.19 µM | 10.5 µM | 4.1 | 0.64 µM | 1 µM | 3.37 µM | 3.98 µM | 3.55 µM | 1.08 µM |  |  | Greater activity than compound 1 |  | 
COc1cc2c(cc1OC)[C@H]1C(=O)c3cc4c(cc3[C@H]1N(CC(F)(F)F)C2=O)OCO4 | 4.12 µM | 7.5 µM | 6.6 | 7.87 µM | 7.96 µM | 7.6 µM | 34 µM | 14.4 µM | 7.63 µM |  |  |  |  | 
CCN1C(=O)c2cc(OC)c(OC)cc2[C@H]2C(=O)c3cc4c(cc3[C@H]21)OCO4 |  |  | 0.81 |  |  |  |  |  |  |  |  |  | inactive | 
C=CCN1C(=O)c2cc(OC)c(OC)cc2[C@H]2C(=O)c3cc4c(cc3[C@H]21)OCO4 |  |  | 0.98 |  |  |  |  |  |  |  |  |  |  | 0
CCOC(=O)CCCN1C(=O)c2cc(OC)c(OC)cc2[C@H]2C(=O)c3cc4c(cc3[C@H]21)OCO4 | 3.04 µM | 3.07 µM | 7.76 | 2.07 µM | 22 µM | 16.5 µM | 2.22 µM | 1.81 µM |  |  |  |  |  | 
COc1cc2c(cc1OC)[C@H]1C(=O)c3cc4c(cc3[C@H]1N(CCCBr)C2=O)OCO4 | 0.05 µM | 0.03 µM | 0.12 | 0.03 µM | 0.4 µM | 0.15 µM | 0.12 µM | 0.07 µM | 0.04 µM |  | Same activity as compound 1 |  |  | 
CCCC[n+]1cc2cc(OC)c(OC)cc2c2c1-c1cc3c(cc1C2)OCO3.[Cl-] | 0.51 µM | 2.69 µM | 1.31 | 0.43 µM | 0.28 µM | 1.37 µM | 3.06 µM | 1.58 µM | 2.16 µM |  |  | Greater activity than compound 1 |  | 
CCCN1Cc2cc(OC)c(OC)cc2[C@@H]2[C@H]1c1cc3c(cc1[C@@H]2O)OCO3 | 18.7 µM | 33.9 µM | 20.9 |  | 6.3 µM | 5.8 µM | 16 µM | 17.8 µM | 21.7 µM |  |  |  |  | 
C/C=C(/C=O)CCN1C(=O)c2cc(OC)c(OC)cc2[C@H]2C(=O)c3cc4c(cc3[C@H]21)OCO4 | 0.15 µM | 0.22 µM | 0.95 | 0.14 µM | 7.12 µM | 4.46 µM | 0.3 µM | 0.25 µM | 0.21 µM |  |  |  |  | 
COC(=O)CCCN1C(=O)c2cc(OC)c(OC)cc2[C@H]2C(=O)c3cc4c(cc3[C@H]21)OCO4 | 0.53 µM | 0.63 µM | 1.48 | 0.24 µM | 2.43 µM | 2.89 µM | 0.82 µM | 0.34 µM | 0.71 µM |  |  |  |  | 

From ChEMBL document CHEMBL1135987, “Synthesis of new dihydroindeno[1,2-c]isoquinoline and indenoisoquinolinium chloride topoisomerase I inhibitors having high in vivo anticancer activity in the hollow fiber animal model” (2002)
